Assay results taken from ChEMBL document CHEMBL1149170, “Khellinone derivatives as blockers of the voltage-gated potassium channel Kv1.3: synthesis and immunosuppressive activity” (J Med Chem, 2004).

How the values were obtained:
[1] = target: T1, Potassium voltage-gated channel subfamily A member 3 (Homo sapiens, UniProt P22001); test: Dissociation constant for the blockade of voltage-gated potassium channel subunit Kv1.3 in human lymphocytes; no effect when tested at 1 uM; format: cell-based
Procedure, shortened: (§1)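 Whole-cell patch clamp on cells stably expressing Kv1.3, holding potential −80 mV. Bath: Ringer (160 mM NaCl, 4.5 mM KCl, 2 mM CaCl2, 1 mM MgCl2, 10 mM HEPES, pH 7.4). Pipette: 134 mM KF, 2 mM MgCl2, 10 mM HEPES, 10 mM EGTA, pH 7.2. 500-ms pulses to 40 mV every 45 s. Single test concentration only.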

[2] = target: T1, Potassium voltage-gated channel subfamily A member 3; test: Dissociation constant for the blockage of voltage-gated potassium channel subunit Kv1.3 in human lymphocytes; format: cell-based
Homo sapiens = organism: Homo sapiens; test: Inhibition of anti-CD3 dependent human T cell proliferation; format: functional
Procedure, shortened: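 PBMCs from healthy volunteers, isolated on a density gradient, seeded at 2×10^5 cells/well in supplemented RPMI 1640. Compound preincubation 60 min, then anti-CD3 antibody 50 ng/mL for 48 h. [3H]thymidine added for the last 6 h; incorporation counted by scintillation. Normalized to maximal control incorporation. Triplicate.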

[3] = Selectivity for Kv1.3 over Kv1.1 voltage-gated potassium channel subunit
Procedure, shortened: (§2)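 Ringer bath, KF/EGTA pipette. Kv1.1, Kv1.2, Kv1.5, Kv1.7 and IKCa1 recorded in stably or transiently expressing cells. Kd from Hill fit to reduction in current area. Each compound 2–3 times at 3–5 concentrations.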

[4] = Selectivity for Kv1.3 over Kv1.2 voltage-gated potassium channel subunit; procedure, shortened: as §2
[5] = target: T1, Potassium voltage-gated channel subfamily A member 3; test: Dissociation constant for blockade of voltage-gated potassium channel subunit Kv1.3 in human lymphocytes; no effect when tested at 10 uM; format: cell-based; procedure, shortened: as §1
[6] = Selectivity for Kv1.3 voltage-gated K+ channel over IKCa1 [Ca2+] activated K+ channel; procedure, shortened: as §2
[7] = Selectivity for Kv1.3 over Kv1.5 voltage-gated potassium channel subunit; procedure, shortened: as §2
[8] = Selectivity for Kv1.3 over Kv1.7 voltage-gated potassium channel subunit; procedure, shortened: as §2

T1 sequence (P22001 whole entry): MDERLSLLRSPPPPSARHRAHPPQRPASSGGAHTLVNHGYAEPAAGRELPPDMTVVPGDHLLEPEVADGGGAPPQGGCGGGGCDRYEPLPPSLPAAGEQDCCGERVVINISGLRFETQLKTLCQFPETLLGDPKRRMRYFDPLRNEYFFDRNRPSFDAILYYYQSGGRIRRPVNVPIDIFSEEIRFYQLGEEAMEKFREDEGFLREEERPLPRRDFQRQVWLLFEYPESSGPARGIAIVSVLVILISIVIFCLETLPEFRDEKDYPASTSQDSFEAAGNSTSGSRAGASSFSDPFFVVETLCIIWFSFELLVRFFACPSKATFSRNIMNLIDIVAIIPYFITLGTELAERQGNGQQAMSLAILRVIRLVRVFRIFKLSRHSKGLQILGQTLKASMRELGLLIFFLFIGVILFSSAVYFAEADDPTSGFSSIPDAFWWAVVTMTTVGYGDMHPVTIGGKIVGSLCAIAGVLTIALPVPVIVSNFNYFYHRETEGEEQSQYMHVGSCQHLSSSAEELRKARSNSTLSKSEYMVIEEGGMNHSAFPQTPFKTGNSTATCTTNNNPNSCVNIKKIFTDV

**Q.** Which Kd [1] does the source give for `COc1c(C(=O)/C=C/c2ccccc2)c(OCc2ccc(COc3c(C(=O)/C=C/c4ccccc4)c(OC)c4ccoc4c3OC)cc2)c(OC)c2occc12` here?
**A.** Its Kd is “Not Active”.

**Q.** Which Kd [2] does the source give for `COc1c(C(C)O)c(OCc2ccc(COc3c(C(C)O)c(OC)c4occc4c3OC)cc2)c(OC)c2occc12` (stereo unspecified) here?
**A.** The Kd was 2 µM.

**Q.** Which Kd [2] does the source give for `COc1c(C(=O)/C=C/c2ccccc2)c(O)cc2occc12` here?
**A.** The Kd was 17 µM.

**Q.** With `COc1c(C(C)=O)c(OCc2cccc(COc3c(C(C)=O)c(OC)c4ccoc4c3OC)c2)c(OC)c2occc12` as the compound, how does the Kd [2] read?
**A.** Its Kd is 0.56 µM.

**Q.** With `COc1c(C(C)=O)c(OCCCCCCOc2c(C(C)=O)c(OC)c3ccoc3c2OC)c(OC)c2occc12` as the compound, how does the EC50 (Homo sapiens) read?
**A.** The EC50 was 0.8 µM.

**Q.** And the Kd [3]?
**A.** The Kd was 0.3 µM.

**Q.** What about the Kd [4] of the same compound?
**A.** Its Kd is 0.25 µM.

**Q.** And the Kd [2]?
**A.** The Kd was 0.68 µM.

**Q.** With `COc1c(C(=O)/C=C/c2cccc(/C=C/C(=O)c3c(O)c(OC)c4occc4c3OC)c2)c(O)c(OC)c2occc12` as the compound, how does the Kd [5] read?
**A.** Its Kd is “Not Active”.

**Q.** For `COc1c(/C(C)=N/N=C(\C)c2c(O)c(OC)c3occc3c2OC)c(O)c(OC)c2occc12`, which Kd [2] is on record?
**A.** Its Kd is 70 µM.

**Q.** Which Kd [6] does the source give for `COc1c(C(=O)/C=C/c2ccccc2)c(O)c(OC)c2occc12` here?
**A.** Its Kd is > 100 µM.

**Q.** And the Kd [7]?
**A.** The Kd was 5.1 µM.

**Q.** And the EC50 (Homo sapiens)?
**A.** Its EC50 is 0.6 µM.

**Q.** What about the Kd [3] of the same compound?
**A.** The Kd was 1.2 µM.

**Q.** And the Kd [4]?
**A.** The Kd was > 50 µM.

**Q.** What about the Kd [8] of the same compound?
**A.** Its Kd is 10 µM.

**Q.** For `COc1c(C(C)=O)c(O)cc2occc12`, which Kd [2] is on record?
**A.** Its Kd is 100 µM.

**Q.** Which results are given for `COc1c(C(=O)/C=C/c2cccc(O)c2)c(O)c(OC)c2occc12`?
**A.** Kd [6]: > 100 µM; Kd [7]: 12 µM; EC50 (Homo sapiens): 1 µM; Kd [3]: 1.7 µM; Kd [4]: > 50 µM; Kd [8]: 50 µM

**Q.** For `COc1c(C(=O)/C=C/c2cccs2)c(O)c(OC)c2occc12`, which Kd [2] is on record?
**A.** Its Kd is 1 µM.

**Q.** With `COc1c(C(=O)/C=C/C=C/c2ccccc2)c(O)c(OC)c2occc12` as the compound, how does the Kd [1] read?
**A.** Its Kd is “Not Active”.

**Q.** Which Kd [5] does the source give for `COCCOCCOCCOCCOC(=O)c1cc(COc2c(C(C)=O)c(OC)c3ccoc3c2OC)ccc1COc1c(C(C)=O)c(OC)c2ccoc2c1OC` here?
**A.** Its Kd is “Not Active”.

**Q.** Which Kd [2] does the source give for `COc1c(C(C)=O)c(OCCOCCOc2c(C(C)=O)c(OC)c3ccoc3c2OC)c(OC)c2occc12` here?
**A.** Its Kd is 4 µM.

**Q.** Which Kd [2] does the source give for `COc1c(C(C)=O)c(OCc2ccc(COc3cc4occc4c(OC)c3C(C)=O)cc2)cc2occc12` here?
**A.** The Kd was 1 µM.

**Q.** With `COc1c(C(C)=O)c(OCc2ccc(COc3c(C(C)=O)c(OC)c4ccoc4c3OC)cc2)c(OC)c2occc12` as the compound, how does the Kd [2] read?
**A.** The Kd was 3.1 µM.

**Q.** For `COc1c(C(C)=O)c(OCc2cc(COc3c(C(C)=O)c(OC)c4ccoc4c3OC)cc(COc3c(C(C)=O)c(OC)c4ccoc4c3OC)c2)c(OC)c2occc12`, which Kd [5] is on record?
**A.** Its Kd is “Not Active”.

**Q.** With `COc1cccc(/C=C/C(=O)c2c(O)c(OC)c3occc3c2OC)c1` as the compound, how does the Kd [6] read?
**A.** The Kd was > 100 µM.

**Q.** And the Kd [7]?
**A.** The Kd was 20 µM.

**Q.** And the EC50 (Homo sapiens)?
**A.** The EC50 was 1 µM.

**Q.** And the Kd [3]?
**A.** The Kd was 2 µM.

**Q.** What about the Kd [4] of the same compound?
**A.** The Kd was > 50 µM.

**Q.** And the Kd [2]?
**A.** Its Kd is 0.8 µM.

**Q.** What about the Kd [8] of the same compound?
**A.** The Kd was > 50 µM.

**Q.** With `COc1c(C(=O)CCc2ccccc2)c(O)c(OC)c2occc12` as the compound, how does the Kd [2] read?
**A.** The Kd was 0.6 µM.

**Q.** Which Kd [2] does the source give for `COc1c(C(C)=O)c(OCCCCCOc2c(C(C)=O)c(OC)c3ccoc3c2OC)c(OC)c2occc12` here?
**A.** Its Kd is 0.82 µM.

**Q.** With `COc1c(C(C)=O)c(OCc2ccc(COc3c(C(C)=O)c(OC)c4ccoc4c3OC)c(C(=O)O)c2)c(OC)c2occc12` as the compound, how does the Kd [2] read?
**A.** The Kd was 5 µM.

**Q.** For `COc1c(C(C)=O)c(OCc2ccccc2)c(OC)c2occc12`, which Kd [2] is on record?
**A.** The Kd was 10 µM.

**Q.** Which Kd [2] does the source give for `COc1c(C(=O)/C=C/c2cc(Br)cs2)c(O)c(OC)c2occc12` here?
**A.** The Kd was 0.8 µM.

**Q.** For `COc1c(C(C)=O)c(OCCCCCCCOc2c(C(C)=O)c(OC)c3ccoc3c2OC)c(OC)c2occc12`, which Kd [2] is on record?
**A.** The Kd was 3 µM.

**Q.** For `COc1c(C(C)=O)c(O)c(OC)c2occc12`, which Kd [2] is on record?
**A.** Its Kd is 50 µM.

**Q.** With `COc1c(C(=O)/C=C/c2ccc(C)cc2)c(O)c(OC)c2occc12` as the compound, how does the Kd [2] read?
**A.** The Kd was 0.7 µM.

**Q.** Which EC50 (Homo sapiens) does the source give for `C=C1C[C@@]2(O)[C@@H]3CC[C@@]4(C)[C@@H]5C=CC(=O)OC[C@]5(C(C)OC(C)=O)[C@@H](OC(C)=O)[C@@H](OC(C)=O)[C@@H]4[C@@]3(C)[C@H](OC(C)=O)[C@H](OC(C)=O)[C@@]2(C)C2(C(=O)OC)O[C@H]12` (stereo partly specified) [CORREOLIDE] here?
**A.** The EC50 was 0.3 µM.

**Q.** And the Kd [2]?
**A.** Its Kd is 0.1 µM.

**Q.** With `Nc1ccncc1` [DALFAMPRIDINE] as the compound, how does the Kd [6] read?
**A.** Its Kd is 29 µM.

**Q.** What about the Kd [7] of the same compound?
**A.** The Kd was 270 µM.

**Q.** And the Kd [3]?
**A.** The Kd was 290 µM.

**Q.** What about the Kd [4] of the same compound?
**A.** The Kd was 590 µM.
